Format in all cases: functional
For experiment [1], the species on record is Bos taurus. Description: Antiangiogenic activity against BLMVEC grown on RGF-BME assessed as formation of small cell clumps at 100 uM after 16 hrs by calcein staining-based microscopy. A digest of the protocol:
(§1)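 1×10^5 BLMVEC premixed with test compound in MCDB-131 medium, then added to matrigel in duplicate wells. Wells received 100 μM compound. Controls were untreated wells and sulforaphane. Plates were incubated 16 hrs at 37 °C and cells were imaged by microscopy. Inhibition was scored from network morphology: branching and interconnection of tubes versus dispersed cells or short, unconnected tubes.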

The next experiment has as its system Endothelial cell. Description: Antiangiogenic activity against BLMVEC grown on RGF-BME assessed as dispersed endothelial cells at 100 uM after 16 hrs by calcein staining-based microscopy. The note with it: Bos taurus. Put shortly: as §1
The species entered for experiment [2] is Bos taurus. Description: Antiangiogenic activity against BLMVEC grown on RGF-BME assessed as inhibition of tube-like network formation at 100 uM after 16 hrs by calcein staining-based microscopy. A digest of the protocol:
as §1

Experiment [3] is filed under the species Bos taurus. Description: Antiangiogenic activity against BLMVEC grown on RGF-BME assessed as inhibition of tube formation at 100 uM after 16 hrs by calcein staining-based microscopy. A digest of the protocol:
as §1

Experiment [4] is filed under the species Bos taurus. Description: Antiangiogenic activity against BLMVEC grown on RGF-BME assessed as inhibition of branching at 100 uM after 16 hrs by calcein staining-based microscopy. Put shortly: as §1

Activity calls are given as the source filed them. The rule behind the calls is not given here.

In the case of `C[C@]12CC[C@@H]3c4ccc(OS(=O)(=O)O)cc4CC[C@H]3[C@@H]1CC[C@@H]2O`, the outcome in the experiment listed under Bos taurus [1] and in the experiment with Endothelial cell was Active. Further, the inhibition result in the experiment filed under Bos taurus [2] and in the experiment filed under Bos taurus [3] was “Active” each time.

With `O=C(CCc1ccc(OS(=O)(=O)O)cc1)c1c(OS(=O)(=O)O)cc(OS(=O)(=O)O)cc1OS(=O)(=O)O`, the outcome in the experiment listed under Bos taurus [1] and in the experiment on Endothelial cell was Active. Also, the inhibition entry in the experiment filed under Bos taurus [2] and in the experiment listed under Bos taurus [3] was “Active” in each case.

On to `CCOC(=O)[C@@H]1Cc2cc(OS(=O)(=O)O)c(OS(=O)(=O)O)cc2CN1C(=O)c1cc(OS(=O)(=O)O)c(OS(=O)(=O)O)c(OS(=O)(=O)O)c1`, for which the result in the experiment listed under Bos taurus [1] and with Endothelial cell was inactive. Moreover, the inhibition entry in the experiment filed under Bos taurus [2], in the experiment listed under Bos taurus [3] and in the experiment listed under Bos taurus [4] was “inactive” throughout.

On to `O=c1cc(-c2ccc(OS(=O)(=O)O)c(OS(=O)(=O)O)c2)oc2cc(OS(=O)(=O)O)cc(OS(=O)(=O)O)c12`, for which the result in the experiment filed under Bos taurus [1] and with Endothelial cell was Active. Further, the inhibition entry in the experiment listed under Bos taurus [2] and in the experiment filed under Bos taurus [3] was “Active” throughout.

Regarding `CCOC(=O)[C@@H]1Cc2cc(OS(=O)(=O)O)c(OS(=O)(=O)O)cc2CN1C(=O)c1ccc(OS(=O)(=O)O)c(OS(=O)(=O)O)c1`, the result in the experiment filed under Bos taurus [1] and with Endothelial cell was inactive. In addition, the inhibition entry in the experiment listed under Bos taurus [2], in the experiment listed under Bos taurus [3] and in the experiment filed under Bos taurus [4] was “inactive” in each case.

As for `O=c1cc(-c2ccc(OS(=O)(=O)O)cc2)oc2cc(OS(=O)(=O)O)cc(OS(=O)(=O)O)c12`, the outcome in the experiment listed under Bos taurus [1] and with Endothelial cell was Active. Also, the inhibition result in the experiment filed under Bos taurus [2] and in the experiment filed under Bos taurus [3] was “Active” each time.

Take `O=c1c(OS(=O)(=O)O)c(-c2ccc(OS(=O)(=O)O)c(OS(=O)(=O)O)c2)oc2cc(OS(=O)(=O)O)cc(OS(=O)(=O)O)c12`: the result in the experiment listed under Bos taurus [1] and in the experiment on Endothelial cell was inactive. Moreover, the inhibition result in the experiment filed under Bos taurus [2], in the experiment filed under Bos taurus [3] and in the experiment listed under Bos taurus [4] was “inactive” in each case.

Turning to `O=C(c1cc(OS(=O)(=O)O)c(OS(=O)(=O)O)c(OS(=O)(=O)O)c1)N1CCc2cc(OS(=O)(=O)O)c(OS(=O)(=O)O)cc2C1`, the result in the experiment listed under Bos taurus [1] and in the experiment on Endothelial cell was inactive. Moreover, the inhibition result in the experiment listed under Bos taurus [2], in the experiment filed under Bos taurus [3] and in the experiment listed under Bos taurus [4] was “inactive” in each case.

Regarding `O=C1c2c(cc(OS(=O)(=O)O)cc2OS(=O)(=O)O)O[C@@H](c2ccc(OS(=O)(=O)O)c(OS(=O)(=O)O)c2)[C@@H]1OS(=O)(=O)O`, the outcome in the experiment listed under Bos taurus [1] and in the experiment with Endothelial cell was inactive. Also, the inhibition result in the experiment listed under Bos taurus [2], in the experiment listed under Bos taurus [3] and in the experiment filed under Bos taurus [4] was “inactive” in each case.

For the molecule `O=c1c(OS(=O)(=O)O)c(-c2ccccc2OS(=O)(=O)O)oc2ccccc12`, the outcome in the experiment listed under Bos taurus [1] and in the experiment with Endothelial cell was Active. Moreover, the inhibition result in the experiment filed under Bos taurus [2] and in the experiment listed under Bos taurus [3] was “Active” each time.

With `O=c1c(OS(=O)(=O)O)c(-c2ccc(OS(=O)(=O)O)cc2OS(=O)(=O)O)oc2ccc(OS(=O)(=O)O)cc12`, the result in the experiment filed under Bos taurus [1] and in the experiment with Endothelial cell was inactive. Moreover, the inhibition result in the experiment listed under Bos taurus [2], in the experiment listed under Bos taurus [3] and in the experiment listed under Bos taurus [4] was “inactive” in each case.

For the molecule `O=C1c2c(cc(OS(=O)(=O)O)cc2OS(=O)(=O)O)O[C@@H](c2ccc(OS(=O)(=O)O)c(OS(=O)(=O)O)c2)[C@H]1OS(=O)(=O)O`, the outcome in the experiment filed under Bos taurus [1] and in the experiment with Endothelial cell was inactive. The inhibition result in the experiment listed under Bos taurus [2], in the experiment filed under Bos taurus [3] and in the experiment filed under Bos taurus [4] was “inactive” in each case.

Consider `O=C(c1ccc(OS(=O)(=O)O)c(OS(=O)(=O)O)c1)N1CCc2cc(OS(=O)(=O)O)c(OS(=O)(=O)O)cc2C1`, for which the result in the experiment filed under Bos taurus [1] and with Endothelial cell was inactive. The inhibition entry in the experiment listed under Bos taurus [2], in the experiment listed under Bos taurus [3] and in the experiment filed under Bos taurus [4] was “inactive” throughout.

As for `O=c1c(OS(=O)(=O)O)c(-c2ccc(OS(=O)(=O)O)c(OS(=O)(=O)O)c2)oc2cc(OS(=O)(=O)O)ccc12`, the result in the experiment filed under Bos taurus [1] and in the experiment on Endothelial cell was inactive. In addition, the inhibition result in the experiment listed under Bos taurus [2], in the experiment listed under Bos taurus [3] and in the experiment listed under Bos taurus [4] was “inactive” in each case.

The record behind these values is ChEMBL document CHEMBL2040845, “Discovery of novel sulfonated small molecules that inhibit vascular tube formation” (Bioorg Med Chem Lett, 2012).
